Reference: ChEMBL document CHEMBL4350961, “Discovery of Pyrrolo[3,2- d]pyrimidin-4-one Derivatives as a New Class of Potent and Cell-Active Inhibitors of P300/CBP-Associated Factor Bromodomain” (J Med Chem, 2019)
The source made the active and inactive calls.

Columns and labels:
[1] = molecular target: Bromodomain-containing protein 2 (Homo sapiens) (UniProt P25440); test: Binding affinity to human partial length BRD2 bromodomain 1 long isoform (K71 to N194 residues) expressed in bacterial expression system at 1 uM by BROMOscan assay
In short: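 BROMOscan bromodomain cross-screen run by an outside service, compound at 1 µM against 32 recombinant bromodomains. Binding given as percent of control.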

[2] = Aqueous solubility of the compound by HPLC analysis; assay type: physicochemical; settings: buffer
In short: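 Measured by HPLC on a C18 reversed-phase column.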

[3] = system: Tyrosine-protein kinase ABL1 (Homo sapiens), P00519 [Y253F]; test: Inhibition of recombinant human ABL Y253F mutant (27 to end residues) at 10 uM using EAIYAAPFAKKK as substrate measured after 40 mins in presence of [gamma33P]ATP by scintillation counting method
[4] = system: Calcium/calmodulin-dependent protein kinase kinase 2 (Homo sapiens), Q96RR4 [T85S]; test: Inhibition of recombinant full-length human CAMKk2 T85S mutant at 10 uM using calmodulin as substrate measured after 40 mins in presence of [gamma33P]ATP by scintillation counting method
Chain of Calcium/calmodulin-dependent protein kinase kinase 2 (Homo sapiens), Q96RR4 [T85S] (Q96RR4 whole entry T85S): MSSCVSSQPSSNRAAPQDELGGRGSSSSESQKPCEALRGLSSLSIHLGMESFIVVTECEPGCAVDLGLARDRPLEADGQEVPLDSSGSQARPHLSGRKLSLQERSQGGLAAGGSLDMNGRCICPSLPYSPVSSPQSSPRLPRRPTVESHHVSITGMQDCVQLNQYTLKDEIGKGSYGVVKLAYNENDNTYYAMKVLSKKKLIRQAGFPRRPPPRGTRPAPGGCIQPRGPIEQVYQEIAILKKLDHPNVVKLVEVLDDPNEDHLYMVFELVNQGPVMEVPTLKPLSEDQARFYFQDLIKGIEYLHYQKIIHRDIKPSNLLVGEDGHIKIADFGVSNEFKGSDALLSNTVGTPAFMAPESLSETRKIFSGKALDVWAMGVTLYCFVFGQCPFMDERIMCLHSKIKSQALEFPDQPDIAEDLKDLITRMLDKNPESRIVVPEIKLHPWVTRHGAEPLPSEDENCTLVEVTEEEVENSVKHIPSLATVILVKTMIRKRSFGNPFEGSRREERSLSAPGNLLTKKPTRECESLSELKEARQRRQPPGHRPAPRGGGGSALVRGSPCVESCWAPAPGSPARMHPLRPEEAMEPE

[5] = molecular target: Cyclin-dependent kinase 5/CDK5 activator 1 (Homo sapiens) (UniProt Q00535+Q15078); test: Inhibition of recombinant full-length human CDK5/p35 at 10 uM using histone H1 as substrate measured after 40 mins in presence of [gamma33P]ATP by scintillation counting method; assay type: protein-complex assay
[6] = molecular target: Cyclin-dependent kinase 13/Cyclin-K (Homo sapiens) (UniProt Q14004+O75909); test: Inhibition of recombinant full length human CDK13/cyclinK at 10 uM using RSRSRSRSRSRSRSR as substrate measured after 120 mins in presence of [gamma33P]ATP by scintillation counting method; assay type: protein-complex assay
[7] = molecular target: Dual specificity tyrosine-phosphorylation-regulated kinase 1A (Homo sapiens) (UniProt Q13627); test: Inhibition of recombinant full-length human DYRK1A at 10 uM using RRRFRPASPLRGPPK as substrate measured after 40 mins in presence of [gamma33P]ATP by scintillation counting method
[8] = system: Epidermal growth factor receptor (Homo sapiens), P00533 [T790M]; test: Inhibition of recombinant human EGFR T790M mutant (696 to end residues) at 10 uM using GGMEDIYFEFMGGKKK as substrate measured after 40 mins in presence of [gamma33P]ATP by scintillation counting method
[9] = molecular target: Ephrin type-B receptor 3 (Homo sapiens) (UniProt P54753); test: Inhibition of recombinant human EphB3 (599 to 920 residues) at 10 uM using poly (Glu, Tyr) 4:1 as substrate measured after 40 mins in presence of [gamma33P]ATP by scintillation counting method
Chain of Ephrin type-B receptor 3 (Homo sapiens) (P54753 whole entry, the tested form may be a part): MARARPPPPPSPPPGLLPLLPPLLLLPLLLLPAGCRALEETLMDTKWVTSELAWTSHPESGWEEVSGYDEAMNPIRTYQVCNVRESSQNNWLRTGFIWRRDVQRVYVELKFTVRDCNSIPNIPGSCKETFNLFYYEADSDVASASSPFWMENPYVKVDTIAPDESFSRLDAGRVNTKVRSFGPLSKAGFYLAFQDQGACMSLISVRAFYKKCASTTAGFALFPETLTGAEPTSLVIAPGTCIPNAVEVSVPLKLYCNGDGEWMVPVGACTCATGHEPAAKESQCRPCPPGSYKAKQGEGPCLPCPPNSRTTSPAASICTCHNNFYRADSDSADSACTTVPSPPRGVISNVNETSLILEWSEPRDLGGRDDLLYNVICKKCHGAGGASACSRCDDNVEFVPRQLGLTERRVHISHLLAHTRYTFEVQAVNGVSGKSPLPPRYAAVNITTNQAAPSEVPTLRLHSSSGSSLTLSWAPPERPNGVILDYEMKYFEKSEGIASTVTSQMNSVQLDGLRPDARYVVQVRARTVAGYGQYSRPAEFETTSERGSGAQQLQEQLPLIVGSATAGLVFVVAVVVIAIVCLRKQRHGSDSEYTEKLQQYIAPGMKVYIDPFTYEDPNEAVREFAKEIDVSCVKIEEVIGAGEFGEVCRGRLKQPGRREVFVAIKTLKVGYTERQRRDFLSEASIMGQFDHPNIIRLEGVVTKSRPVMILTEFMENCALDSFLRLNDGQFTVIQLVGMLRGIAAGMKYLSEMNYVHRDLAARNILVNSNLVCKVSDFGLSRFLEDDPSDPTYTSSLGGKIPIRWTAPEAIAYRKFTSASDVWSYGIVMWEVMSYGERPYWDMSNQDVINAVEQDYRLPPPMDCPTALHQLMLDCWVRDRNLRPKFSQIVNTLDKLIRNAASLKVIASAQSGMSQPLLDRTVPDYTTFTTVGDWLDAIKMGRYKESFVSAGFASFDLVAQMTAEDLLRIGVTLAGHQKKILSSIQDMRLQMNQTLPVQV

[10] = molecular target: Fibroblast growth factor receptor 3 (Homo sapiens) (UniProt P22607); test: Inhibition of recombinant human FGFR3 (447 to 761 residues) at 10 uM using poly(Glu, Tyr) 4:1 as substrate measured after 40 mins in presence of [gamma33P]ATP by scintillation counting method
Chain of Fibroblast growth factor receptor 3 (Homo sapiens) (P22607 23-806 limits assumed): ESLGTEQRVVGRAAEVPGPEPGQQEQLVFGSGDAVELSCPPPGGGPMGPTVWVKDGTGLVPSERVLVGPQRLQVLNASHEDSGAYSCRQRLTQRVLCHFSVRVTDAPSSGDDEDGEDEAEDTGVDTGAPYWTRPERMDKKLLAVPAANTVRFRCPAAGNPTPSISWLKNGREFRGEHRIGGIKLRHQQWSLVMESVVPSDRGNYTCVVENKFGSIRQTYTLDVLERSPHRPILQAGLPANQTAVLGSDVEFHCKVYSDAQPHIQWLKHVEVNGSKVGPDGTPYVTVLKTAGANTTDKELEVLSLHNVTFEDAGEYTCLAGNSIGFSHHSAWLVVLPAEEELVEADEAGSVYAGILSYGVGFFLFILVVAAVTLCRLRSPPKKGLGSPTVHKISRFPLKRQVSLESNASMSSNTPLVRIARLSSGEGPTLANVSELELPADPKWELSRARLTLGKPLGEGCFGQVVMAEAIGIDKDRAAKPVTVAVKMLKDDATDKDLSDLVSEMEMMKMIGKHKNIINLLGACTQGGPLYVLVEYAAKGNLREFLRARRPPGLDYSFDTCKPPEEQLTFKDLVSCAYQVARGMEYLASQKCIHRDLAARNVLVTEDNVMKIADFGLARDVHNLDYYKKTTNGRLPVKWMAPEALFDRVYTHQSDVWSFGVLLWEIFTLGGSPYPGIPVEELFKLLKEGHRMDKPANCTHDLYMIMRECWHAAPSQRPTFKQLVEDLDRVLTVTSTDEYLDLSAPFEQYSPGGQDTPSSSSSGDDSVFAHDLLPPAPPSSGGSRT

[11] = molecular target: Tyrosine-protein kinase Fgr (Homo sapiens) (UniProt P09769); test: Inhibition of recombinant human FGR (2 to end residues) at 10 uM using poly(Glu, Tyr) 4:1 as substrate measured after 40 mins in presence of [gamma33P]ATP by scintillation counting method
[12] = system: eIF-2-alpha kinase GCN2 (Homo sapiens), Q9P2K8 [E556G]; test: Inhibition of recombinant full-length human GCN2 E556G mutant at 10 uM using RSRSRSRSRSRSRSR as substrate measured after 40 mins in presence of [gamma33P]ATP by scintillation counting method
[13] = molecular target: Inhibitor of nuclear factor kappa-B kinase subunit beta (Homo sapiens) (UniProt O14920); test: Inhibition of recombinant full-length human IKKbeta at 10 uM using peptide substrate measured after 40 mins in presence of [gamma33P]ATP by scintillation counting method
Chain of Inhibitor of nuclear factor kappa-B kinase subunit beta (Homo sapiens) (O14920 whole entry, the tested form may be a part): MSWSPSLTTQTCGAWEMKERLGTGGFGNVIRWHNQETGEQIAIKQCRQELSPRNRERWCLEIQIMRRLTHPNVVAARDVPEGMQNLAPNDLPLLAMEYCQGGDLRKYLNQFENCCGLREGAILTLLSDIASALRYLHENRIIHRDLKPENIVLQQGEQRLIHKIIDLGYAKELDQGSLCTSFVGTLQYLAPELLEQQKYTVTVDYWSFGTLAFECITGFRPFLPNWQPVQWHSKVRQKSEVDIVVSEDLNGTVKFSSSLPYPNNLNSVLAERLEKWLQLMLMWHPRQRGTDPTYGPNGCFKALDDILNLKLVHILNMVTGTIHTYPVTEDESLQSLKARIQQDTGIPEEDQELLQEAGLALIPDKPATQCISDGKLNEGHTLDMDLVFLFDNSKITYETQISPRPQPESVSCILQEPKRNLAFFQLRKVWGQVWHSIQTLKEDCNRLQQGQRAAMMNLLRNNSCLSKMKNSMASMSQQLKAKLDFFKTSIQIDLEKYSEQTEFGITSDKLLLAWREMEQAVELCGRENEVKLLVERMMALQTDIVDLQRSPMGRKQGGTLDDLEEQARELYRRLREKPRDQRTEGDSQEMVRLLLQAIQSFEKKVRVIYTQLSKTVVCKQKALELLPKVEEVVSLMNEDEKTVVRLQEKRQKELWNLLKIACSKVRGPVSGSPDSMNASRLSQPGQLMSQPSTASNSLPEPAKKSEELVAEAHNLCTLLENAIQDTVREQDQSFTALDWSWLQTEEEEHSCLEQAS

[14] = molecular target: Serine/threonine-protein kinase MRCK beta (Homo sapiens) (UniProt Q9Y5S2); test: Inhibition of recombinant human MRCKbeta (1 to 473 residues) at 10 uM using KKRNRTLTV as substrate measured after 40 mins in presence of [gamma33P]ATP by scintillation counting method
[15] = molecular target: Serine/threonine-protein kinase Nek9 (Homo sapiens) (UniProt Q8TD19); test: Inhibition of recombinant human NEK9 (1 to 324 residues) at 10 uM using myelin basic protein as substrate measured after 40 mins in presence of [gamma33P]ATP by scintillation counting method
Chain of Serine/threonine-protein kinase Nek9 (Homo sapiens) (Q8TD19 whole entry, the tested form may be a part): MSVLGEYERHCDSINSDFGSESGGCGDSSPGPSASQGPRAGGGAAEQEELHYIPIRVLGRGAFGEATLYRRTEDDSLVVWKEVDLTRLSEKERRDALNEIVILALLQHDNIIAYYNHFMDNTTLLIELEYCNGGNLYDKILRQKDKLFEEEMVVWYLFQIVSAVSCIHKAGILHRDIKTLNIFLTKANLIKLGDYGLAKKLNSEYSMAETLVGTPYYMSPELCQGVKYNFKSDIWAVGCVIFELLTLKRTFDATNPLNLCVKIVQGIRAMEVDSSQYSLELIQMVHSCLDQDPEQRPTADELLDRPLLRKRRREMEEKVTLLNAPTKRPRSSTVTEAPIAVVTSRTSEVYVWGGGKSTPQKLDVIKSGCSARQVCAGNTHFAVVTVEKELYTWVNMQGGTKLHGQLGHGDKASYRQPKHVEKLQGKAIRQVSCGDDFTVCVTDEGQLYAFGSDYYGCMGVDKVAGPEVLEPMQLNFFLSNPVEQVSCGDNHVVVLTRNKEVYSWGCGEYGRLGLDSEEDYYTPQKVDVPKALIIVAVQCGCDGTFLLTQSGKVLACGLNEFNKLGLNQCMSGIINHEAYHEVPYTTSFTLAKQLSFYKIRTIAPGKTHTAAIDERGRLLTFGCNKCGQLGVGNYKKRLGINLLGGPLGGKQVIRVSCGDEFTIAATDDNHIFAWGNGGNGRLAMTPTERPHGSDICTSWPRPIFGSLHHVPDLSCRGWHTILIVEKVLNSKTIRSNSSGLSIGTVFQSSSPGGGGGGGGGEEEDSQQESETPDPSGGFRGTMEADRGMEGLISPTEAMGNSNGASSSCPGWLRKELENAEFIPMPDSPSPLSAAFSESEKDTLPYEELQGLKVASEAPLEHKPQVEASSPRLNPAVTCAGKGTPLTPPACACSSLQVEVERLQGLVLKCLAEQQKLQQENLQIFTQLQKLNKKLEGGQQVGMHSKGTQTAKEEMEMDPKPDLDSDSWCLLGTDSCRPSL

[16] = molecular target: PAS domain-containing serine/threonine-protein kinase (Homo sapiens) (UniProt Q96RG2); test: Inhibition of recombinant human PASK (995 to end residues) at 10 uM using KKLNRTLSFAEPG as substrate measured after 40 mins in presence of [gamma33P]ATP by scintillation counting method
[17] = system: Platelet-derived growth factor receptor alpha (Homo sapiens), P16234 [V561D]; test: Inhibition of recombinant human PDGFRalpha V561D mutant (550 to end residues) at 10 uM using GGMEDIYFEFMGGKKK as substrate measured after 40 mins in presence of [gamma33P]ATP by scintillation counting method
[18] = system: Phosphorylase b kinase gamma catalytic chain, liver/testis isoform (Homo sapiens), P15735 [F290L]; test: Inhibition of recombinant human PhKgamma2 F290L mutant (1 to 301 residues) at 10 uM using KKLNRTLSFAEPG as substrate measured after 40 mins in presence of [gamma33P]ATP by scintillation counting method
[19] = molecular target: Serine/threonine-protein kinase PLK3 (Homo sapiens) (UniProt Q9H4B4); test: Inhibition of recombinant human Plk3 (19 to 301 residues) at 10 uM using casein as substrate measured after 40 mins in presence of [gamma33P]ATP by scintillation counting method
[20] = molecular target: cGMP-dependent protein kinase 2 (Homo sapiens) (UniProt Q13237); test: Inhibition of recombinant full-length human PRKG2 at 10 uM using KKLRRTLSFAEPG as substrate measured after 40 mins in presence of [gamma33P]ATP by scintillation counting method
[21] = molecular target: Serine/threonine-protein kinase SIK2 (Homo sapiens) (UniProt Q9H0K1); test: Inhibition of human SIK2 (1 to 276 residues) using KKKVSRSGLYRSPSMPENLNRPR as substrate measured after 40 mins in presence of [gamma33P]ATP by scintillation counting method
Chain of Serine/threonine-protein kinase SIK2 (Homo sapiens) (Q9H0K1 whole entry, looked up, the tested form may be a part): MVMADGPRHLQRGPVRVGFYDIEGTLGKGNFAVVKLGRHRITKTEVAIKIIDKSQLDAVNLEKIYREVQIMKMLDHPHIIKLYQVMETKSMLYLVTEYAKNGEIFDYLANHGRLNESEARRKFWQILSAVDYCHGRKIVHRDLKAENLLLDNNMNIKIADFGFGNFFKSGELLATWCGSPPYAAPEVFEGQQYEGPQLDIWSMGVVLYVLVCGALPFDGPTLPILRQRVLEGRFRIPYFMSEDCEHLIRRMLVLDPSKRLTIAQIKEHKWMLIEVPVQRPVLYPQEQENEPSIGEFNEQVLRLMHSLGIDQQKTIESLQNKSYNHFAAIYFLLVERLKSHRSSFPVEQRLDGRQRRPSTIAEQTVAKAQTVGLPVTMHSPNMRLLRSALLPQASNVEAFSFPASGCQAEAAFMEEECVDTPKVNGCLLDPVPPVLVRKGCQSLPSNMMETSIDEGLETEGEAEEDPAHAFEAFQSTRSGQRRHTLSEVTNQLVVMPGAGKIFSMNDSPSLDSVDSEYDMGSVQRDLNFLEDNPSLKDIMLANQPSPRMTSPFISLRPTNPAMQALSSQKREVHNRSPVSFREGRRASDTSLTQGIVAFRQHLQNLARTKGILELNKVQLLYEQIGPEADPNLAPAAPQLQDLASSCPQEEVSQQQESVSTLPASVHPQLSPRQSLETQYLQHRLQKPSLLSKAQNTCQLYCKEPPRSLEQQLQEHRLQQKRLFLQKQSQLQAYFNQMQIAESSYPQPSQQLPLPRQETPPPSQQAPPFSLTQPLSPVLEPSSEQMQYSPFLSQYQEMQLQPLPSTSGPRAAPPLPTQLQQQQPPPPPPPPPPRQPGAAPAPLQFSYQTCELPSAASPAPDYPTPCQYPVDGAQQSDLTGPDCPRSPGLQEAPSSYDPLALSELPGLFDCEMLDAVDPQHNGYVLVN
In short: (§1)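 Kinase panel of 422 kinases screened by Eurofins KinaseProfiler at a single test-compound concentration of 10 µM.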

[22] = molecular target: SRSF protein kinase 1 (Homo sapiens) (UniProt Q96SB4); test: Inhibition of human SRPK1 (2 to end residues) using RSRSRSRSRSRSRSR as substrate measured after 40 mins in presence of [gamma33P]ATP by scintillation counting method; in short: as §1
[23] = system: PI3-kinase p110-alpha/p85-alpha (Homo sapiens), P27986+P42336 [E545K]; test: Inhibition of recombinant full-length human PI3K p110alpha/p85alpha E545K mutant at 10 uM using phosphatidylinositol-4, 5-bisphosphate as substrate measured after 40 mins by fluorescence assay; assay type: protein-complex assay

CN1C[C@H](Nc2nc3cc[nH]c3c(=O)n2C)C[C@H](c2ccc3c(c2)OCCO3)C1
inactive: Activity [1] | inhibition [3] | inhibition [4] | inhibition [5] | inhibition [6] | inhibition [7] | inhibition [8] | inhibition [9] | inhibition [10] | inhibition [11] | inhibition [12] | inhibition [13] | inhibition [14] | inhibition [15] | inhibition [16] | inhibition [17] | inhibition [18] | inhibition [19] | inhibition [20] | inhibition [21] | inhibition [22] | inhibition [23]
480 µM: solubility [2]
